Common to all, as to format: functional
Assay [1] can be described thus: In vitro inhibition of Collagen (10 ug/mL) induced platelet aggregatory activity.
A short description of assay [2]: Percentage inhibition against platelet activating factor (2 ng/mL) induced platelet aggregatory activity.
A short description of assay [3]: Percentage inhibition against thrombin induced platelet aggregatory activity. Further details: concentration or dose not given beside the values.
Assay [4] is described as follows: Inhibitory concentration required against Arachidonic acid (100 uM) induced platelet aggregatory activity. The gist of the method:
(§1)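 Platelets were preincubated with test agent or vehicle (DMSO 0.5%) at 37 °C for 3 min before the inducer was added, and aggregation was then followed. Aspirin served as the positive control. IC50 values are reported as means ± SE (n=3).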

The nature of assay [5]: In vitro inhibition of Arachidonic acid (100 uM) induced platelet aggregatory activity.
A short description of assay [6]: Percentage inhibition against Platelet activating factor (2 ng/mL) induced platelet aggregatory activity.
A short description of assay [7]: In vitro inhibition of Collagen (10 ug/mL) induced platelet aggregatory activity. The gist of the method: as §1

Each structure is given as a SMILES string.

The IC50 is the concentration that inhibits the measured activity by half. As usually defined, the Inhibition is the percentage by which the read-out fell short of the control. Regarding `COc1ccc(Cc2nccc3cc(OC)c(OC)cc23)cc1`, the figures for the IC50 in assay [1] and in assay [4] were 36.7 µM and 59.2 µM, respectively. In addition, the values for the Inhibition in assay [2] and in assay [3] were 52% and 26%, respectively.
With `COc1cc2ccnc(C(=O)c3cccc(Br)c3)c2cc1OC`, the values for the IC50 in assay [1] and in assay [6] were 69 µM and 85 µM, respectively. Besides, the Inhibition in assay [3] is recorded as 5%; in assay [5], 35%.
For `COc1cc2c(cc1OC)C(C(=O)c1ccc(Cl)cc1)=NCC2`, the concentration for half-maximal inhibition (IC50) in assay [1] turned out to be 66.1 µM. The Inhibition was 22% in assay [2], 18% in assay [3] and 48% in assay [5].
For the molecule `COc1cc2ccnc(Cc3cccc(Cl)c3)c2cc1OC`, the IC50 in assay [1] worked out at 73.6 µM; in assay [4] it was 90.2 µM. For the same molecule, the Inhibition in assay [2] came out at 11%; in assay [3], 18%.
In the case of `COc1cc2ccnc(C(=O)c3ccccc3Br)c2cc1OC`, the IC50 in assay [1] was 77.3 µM. Moreover, the Inhibition in assay [2] is 25%; in assay [3] it was 6%; in assay [5] it was 49%.
With `COc1cc2c(cc1OC)C(C(=O)c1ccccc1OC)=NCC2`, the Inhibition in assay [7] amounted to 18%; in assay [2], 26%; in assay [3] it was 8%; in assay [5], 21%.
Regarding `COc1cc2ccnc(Cc3ccc(Br)cc3)c2cc1OC`, the values for the IC50 in assay [1] and in assay [4] were 55.6 µM and 94 µM, respectively. Further, the Inhibition in assay [2] was found to be 8%; in assay [3] it was 11%.
With `COc1cc2ccnc(Cc3ccccc3Br)c2cc1OC`, in assay [1], the midpoint of inhibition, the IC50, lay at 99.2 µM. Besides, the Inhibition is 8% in assay [2], 7% in assay [3] and 46% in assay [5].
As for `COc1ccc(C(=O)c2nccc3cc(OC)c(OC)cc23)cc1`, the values for the IC50 in assay [1] and in assay [6] were 97 µM and 64.7 µM, respectively. Further, the Inhibition in assay [3] amounted to 4%; in assay [5] it was 20%.
As for `COc1ccc(C(O)c2nccc3cc(OC)c(OC)cc23)cc1` (stereo unspecified), half-maximal inhibition in assay [1] (IC50) was put at 58.9 µM. Also, the Inhibition is 18% in assay [2], 9% in assay [3] and 44% in assay [5].
As to `COc1cc2ccnc(C(=O)c3ccc(Br)cc3)c2cc1OC`, the Inhibition in assay [7] was determined as 36%; in assay [2], 44%; in assay [3], 5%; in assay [5], 22%.
Taken in the same sequence, the figures for `COc1cc2ccnc(C(=O)c3ccccc3OC)c2cc1OC` were 39%, 35%, 1% and 50%.
On to `COc1cc2ccnc(Cc3cccc(Br)c3)c2cc1OC`, for which the IC50 in assay [1] came out at 48.9 µM; in assay [4] it was 68.8 µM. In addition, the figures for the Inhibition in assay [2] and in assay [3] were 23% and 8%, respectively.
On to `COc1cccc(C(=O)C2=NCCc3cc(OC)c(OC)cc32)c1`, for which the Inhibition is 31% in assay [7], 15% in assay [2], 14% in assay [3] and 48% in assay [5].
Taken in the same sequence, the figures for `COc1cccc(Cc2nccc3cc(OC)c(OC)cc23)c1` were 46%, 12%, 5% and 39%.
For `COc1cc2c(cc1OC)C(C(=O)c1ccccc1Cl)=NCC2`, half-maximal inhibition in assay [1] (IC50) was put at 88.1 µM. Further, the Inhibition was found to be 20% in assay [2], 9% in assay [3] and 27% in assay [5].
In the case of `COc1cc2ccnc(C(=O)c3ccccc3Cl)c2cc1OC`, the results for the IC50 in assay [1], in assay [4] and in assay [6] were 52.1 µM, 77.1 µM and 82 µM, respectively. Moreover, in assay [3], the Inhibition came out at 30%.
For `COc1cc2ccnc(C(=O)c3cccc(Cl)c3)c2cc1OC`, half-maximal inhibition in assay [1] (IC50) was put at 72.6 µM. Further, the Inhibition in assay [2] is on record as 47%; in assay [3] it was 4%; in assay [5], 35%.
Taken in the same sequence, the figures for `COc1ccc(C(=O)C2=NCCc3cc(OC)c(OC)cc32)cc1` were 87 µM, 41%, 10% and 19%.
For the molecule `COc1ccccc1Cc1nccc2cc(OC)c(OC)cc12`, the IC50 in assay [1] was determined as 51.2 µM; in assay [4] it was 66.2 µM. Moreover, the figures for the Inhibition in assay [2] and in assay [3] were 20% and 8%, respectively.
In the case of `COc1cc2c(cc1OC)C(C(=O)c1cccc(Br)c1)=NCC2`, the results for the IC50 in assay [1] and in assay [6] were 74.5 µM and 75.8 µM, respectively. Moreover, the results for the Inhibition in assay [3] and in assay [5] were 4% and 23%, respectively.
Turning to `COc1cc2c(cc1OC)C(C(=O)c1cccc(Cl)c1)=NCC2`, the Inhibition in assay [7] was determined as 35%; in assay [2] it was 32%; in assay [3] it was 3%; in assay [5] it was 25%.
Take `COc1cc2ccnc(Cc3ccccc3Cl)c2cc1OC`: it took 72.3 µM to reach half-maximal inhibition in assay [1] (IC50). Further, the Inhibition in assay [2] worked out at 13%; in assay [3], 8%; in assay [5] it was 34%.
On to `COc1cc2ccnc(Cc3ccc(Cl)cc3)c2cc1OC`, for which the concentration for half-maximal inhibition (IC50) in assay [1] worked out at 32.7 µM; in assay [4], 51.3 µM. Also, the Inhibition in assay [2] is on record as 26%; in assay [3] it was 28%.
For `COc1cc2c(cc1OC)C(C(=O)c1ccc(Br)cc1)=NCC2`, the Inhibition stood at 20% in assay [7], 10% in assay [2], 4% in assay [3] and 6% in assay [5].
Molecule `COc1cc2ccnc(C(=O)c3ccc(Cl)cc3)c2cc1OC` displayed a 50% inhibitory concentration (IC50) in assay [1] of 89.2 µM. The results for the Inhibition in assay [3] and in assay [5] were 9% and 11%, respectively.
Consider `CC(=O)Oc1ccccc1C(=O)O` [ASPIRIN], for which the IC50 in assay [1] stood at 34.9 µM; in assay [4], 34.6 µM. For the same molecule, the Inhibition is 2% in assay [2] and 81% in assay [3].
As to `COc1cccc(C(=O)c2nccc3cc(OC)c(OC)cc23)c1`, the IC50 was 39.1 µM in assay [1], 37.7 µM in assay [4] and 73 µM in assay [6]. Besides, in assay [3], the Inhibition worked out at 46%.
